Source: ChEMBL document CHEMBL2176896, “Phthalazine derivatives containing imidazole rings behave as Fe-SOD inhibitors and show remarkable anti-T. cruzi activity in immunodeficient-mouse mode of infection” (J Med Chem, 2012)
Calls of active or inactive are those of the source. The rule behind the calls is not given here.

Experiments:
[1] = Inhibition of Trypanosoma cruzi IRHOD/VO/2008/SN3 epimastigotes Iron superoxide dismutase by spectrophotometry
Outline: (§1)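 Enzyme from sonicated parasites in STE buffer, pH 7.8, or human erythrocyte CuZn-SOD. Activity measured as NBT reduction by superoxide (Beyer–Fridovich): methionine, NBT, Triton X-100 and riboflavin, with A560 read before and after 10 min of light. Compounds tested at 1–100 μM. Mean of five; IC50 by linear regression from Kc.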

[2] = test system: Trypanosoma cruzi; experiment: (§2) Toxicity in Trypanosoma cruzi IRHOD/VO/2008/SN3 metacyclic forms infected BALB/c mouse model of acute Chagas disease assessed as mortality incidence at 5 mg/kg/day, ip administered for 5 consecutive days starting on day 7 post infection until day 12 post infection and measured 40 days post infection; format: organism-based; design: route intraperitoneal; conditions: in vivo, 960 h
Outline: (§3)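 Female BALB/c mice (6–8 wk, 25–30 g), six per group, were infected ip with 5 × 10^5 metacyclic trypomastigotes from infected mouse blood. Once infection was confirmed, compound was given ip daily on days 7–12 pi. An infected untreated group served as control. Deaths were recorded during treatment, and parasitemia was counted in mandibular-vein blood every 3 days up to day 40 pi.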

[3] = test system: Trypanosoma cruzi; experiment: (§4) Antitrypanosomal activity against Trypanosoma cruzi IRHOD/VO/2008/SN3 metacyclic forms infected in BALB/c mouse model of chronic Chagas disease subjected to 3 cycles of immunosuppression with 50 mg/kg cyclophosphamide monohydrate for 3 consecutive weeks assessed as change in IgG absorbance level at 5 mg/kg/day, ip administered for 5 consecutive days starting on day 7 post infection until day 12 post infection and measured on day 150 post infection by ELISA; format: functional
Outline: (§5)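 Infected, treated mice (ip 5 or 15 mg/kg/day, days 7–12 pi) kept to day 120. Half then given three 4-day cycles of cyclophosphamide at 50 mg/kg with 3-day gaps; the rest left untreated. Serum IgG measured by ELISA on parasite-excreted Fe-SOD antigen: 1:100 serum, anti-IgG peroxidase 1:1000, OPD, A492, in triplicate. Reported as immunosuppressed minus non-immunosuppressed OD.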

[4] = Selectivity index, ratio of IC50 for african green monkey Vero cells to IC50 for Trypanosoma cruzi IRHOD/VO/2008/SN3 epimastigotes; format: toxicity, cell-based; conditions: Vero cells versus Trypanosoma cruzi epimastigotes, read-out: Ratio IC50
[5] = Selectivity index, ratio of IC50 for african green monkey Vero cells to IC50 for Trypanosoma cruzi IRHOD/VO/2008/SN3 axenic amastigotes; format: toxicity, cell-based; conditions: Vero cells versus Trypanosoma cruzi axenic amastigotes, read-out: Ratio IC50
[6] = test system: Trypanosoma cruzi; experiment: as §2, with “Antitrypanosomal activity against” for “Toxicity in”, “infected in” for “infected”, “reduction parasitemia” for “mortality incidence”, “on day 15 to 20” for “40 days”; format: functional
Outline: (§6)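 Groups of six female BALB/c mice (6–8 weeks, 25–30 g) inoculated ip with 5 × 10^5 metacyclic trypomastigotes. Dosed ip at 5 or 15 mg/kg/day on days 7–12 pi; untreated infected controls. Mandibular-vein blood (5 μL in 495 μL PBS) counted every 3 days for 40 days in a Neubauer chamber, as parasites/mL.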

[7] = Selectivity index, ratio of IC50 for african green monkey Vero cells to IC50 for Trypanosoma cruzi IRHOD/VO/2008/SN3 intracellular amastigotes; format: toxicity, cell-based; conditions: read-out: Ratio IC50
[8] = test system: Trypanosoma cruzi; experiment: Inhibition of Trypanosoma cruzi IRHOD/VO/2008/SN3 epimastigotes Iron superoxide dismutase at 50 uM by spectrophotometry; outline: as §1
[9] = test system: Trypanosoma cruzi; experiment: Antitrypanosomal activity against Trypanosoma cruzi IRHOD/VO/2008/SN3 metacyclic forms infected in african green monkey Vero cells assessed as inhibition of infection rate at IC25 level 0.5 to 10 days; format: functional
Outline: (§7)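 Vero cells in RPMI infected with metacyclic forms at 10:1. Compounds added at IC25 immediately after infection for 12 h at 37 °C, 5% CO2, then washed off. Cultures grown 10 days with fresh medium every 48 h. Giemsa slides scored for % infected cells and amastigotes per cell (>100 cells); trypomastigotes in medium counted. Mean of four.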

[10] = test system: Trypanosoma cruzi; experiment: as §4, with “as parasitemia reactivation” for “as change in IgG absorbance”, “at 15” for “at 5”, “infection” for “infection by ELISA”; format: functional
Outline: (§8)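 Female BALB/c mice (6–8 wk, 25–30 g), six per group, were infected ip with 5 × 10^5 metacyclic trypomastigotes from infected mouse blood and dosed ip daily on days 7–12 pi. From day 120 pi a subgroup got three 4-day cycles of cyclophosphamide 50 mg/kg, 3 days apart. Parasites were counted by Neubauer chamber the day after cycle three in 5 μL mandibular-vein blood (1:100 PBS). Reactivation was scored against the matching non-immunosuppressed group; three experiments.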

[11] = Selectivity index, ratio of IC50 for african green monkey Vero cells to IC50 for Trypanosoma cruzi IRHOD/VO/2008/SN3 blood trypomastigotes; format: toxicity, cell-based; conditions: Vero cells versus Trypanosoma cruzi blood trypomastigotes, read-out: Ratio IC50
[12] = test system: Trypanosoma cruzi; experiment: Antitrypanosomal activity against Trypanosoma cruzi IRHOD/VO/2008/SN3 epimastigotes incubated for 72 hrs; conditions: IRHOD/VO/2008/SN3, 72 h
[13] = test system: Trypanosoma cruzi; experiment: Induction of ultrastructural modifications in Trypanosoma cruzi Maracay at IC25 level incubated for 96 hrs by transmission electron microscopy; format: functional, organism-based
Outline: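 Maracay epimastigotes at 5 × 10^5 cells/mL exposed at IC25 for 96 h. Pellets washed in PBS, fixed in 2% paraformaldehyde/glutaraldehyde in 0.05 M cacodylate (pH 7.4) for 4 h at 4 °C, then examined by TEM.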

[14] = test system: Trypanosoma cruzi; experiment: (§9) Antitrypanosomal activity against Trypanosoma cruzi IRHOD/VO/2008/SN3 metacyclic forms infected in BALB/c mouse model of acute Chagas disease assessed as reduction in parasitemia level at 15 mg/kg/day, ip administered for 5 consecutive days starting on day 7 post infection until day 12 post infection and measured on day 15 post infection relative to untreated control; format: functional; design: scale not given: the % may be the effect or the level left; conditions: route intraperitoneal; outline: as §6
[15] = test system: Trypanosoma cruzi; experiment: Antitrypanosomal activity against Trypanosoma cruzi IRHOD/VO/2008/SN3 metacyclic forms infected in african green monkey Vero cells assessed as inhibition of intracellular amastigotes replication at IC25 level 0.5 to 10 days; format: functional; outline: as §7
[16] = biological target: Superoxide dismutase [Cu-Zn] (Homo sapiens, UniProt P00441); experiment: Inhibition of SOD1 in human erythrocytes by spectrophotometry; format: cell-based; outline: as §1
[17] = test system: Trypanosoma cruzi; experiment: Antitrypanosomal activity against Trypanosoma cruzi IRHOD/VO/2008/SN3 metacyclic forms infected in african green monkey Vero cells assessed as inhibition of trypomastigotes level at IC25 level 0.5 to 10 days; format: functional; outline: as §7
[18] = test system: Trypanosoma cruzi; experiment: Effect on glucose metabolism in Trypanosoma cruzi IRHOD/VO/2008/SN3 epimastigotes assessed as excreted succinate level at IC25 level incubated for 96 hrs at 28 degC by [1H]NMR spectroscopy
[19] = test system: Trypanosoma cruzi; experiment: Antitrypanosomal activity against Trypanosoma cruzi IRHOD/VO/2008/SN3 isolated from mouse blood trypomastigotes incubated for 24 hrs; format: functional, organism-based; conditions: IRHOD/VO/2008/SN3, Blood
Outline: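 Blood from BALB/c mice 7 days post-infection, drawn by cardiac puncture into 3.8% citrate (7:3). Compounds in PBS at 10, 25 and 50 μM final, mixed with infected blood (~1 × 10^6 parasites/mL). Shaken 10 min at room temperature, held 24 h at 4 °C. Parasites counted at 1:100 dilution against a PBS control.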

[20] = test system: Trypanosoma cruzi; experiment: as §4, with “at 15” for “at 5”; format: functional; outline: as §5
[21] = test system: Trypanosoma cruzi; experiment: Effect on glucose metabolism in Trypanosoma cruzi IRHOD/VO/2008/SN3 epimastigotes assessed as excreted L-lactate level at IC25 level incubated for 96 hrs at 28 degC by [1H]NMR spectroscopy
[22] = test system: Trypanosoma cruzi; experiment: Effect on glucose metabolism in Trypanosoma cruzi IRHOD/VO/2008/SN3 epimastigotes assessed as excreted L-alanine level at IC25 level incubated for 96 hrs at 28 degC by [1H]NMR spectroscopy
[23] = test system: Trypanosoma cruzi; experiment: Effect on glucose metabolism in Trypanosoma cruzi IRHOD/VO/2008/SN3 epimastigotes assessed as excreted acetate level at IC25 level incubated for 96 hrs at 28 degC by [1H]NMR spectroscopy
[24] = test system: Trypanosoma cruzi; experiment: Antitrypanosomal activity against Trypanosoma cruzi IRHOD/VO/2008/SN3 intracellular amastigotes infected in african green monkey Vero cells incubated for 72 hrs; format: functional, organism-based; conditions: IRHOD/VO/2008/SN3, Vero
Outline: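 Vero cells (1 × 10^4/well) grown 2 days on coverslips, then infected with metacyclic forms at 10:1 for 24 h at 37 °C. Extracellular parasites washed off. Compounds at 1–100 μM for 72 h in RPMI with 10% FBS. Amastigotes counted on methanol-fixed, Giemsa-stained slides against untreated cultures. Mean of four determinations; IC50.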

[25] = test system: Trypanosoma cruzi; experiment: as §9, with “reduction” for “reduction in”, “parasitemia” for “parasitemia level”, “at 5” for “at 15”, “day 25” for “day 15”, “infection” for “infection relative to untreated control”; format: functional, organism-based; outline: as §6
[26] = test system: Trypanosoma cruzi; experiment: as §4, with “parasitemia reactivation” for “change in IgG absorbance”, “infection” for “infection by ELISA”; format: functional; outline: as §8
[27] = test system: Trypanosoma cruzi; experiment: Effect on glucose metabolism in Trypanosoma cruzi IRHOD/VO/2008/SN3 epimastigotes assessed as excreted ethanol level at IC25 level incubated for 96 hrs at 28 degC by [1H]NMR spectroscopy
[28] = Selectivity index, ratio of IC50 for SOD1 in human erythrocytes to IC50 for Trypanosoma cruzi IRHOD/VO/2008/SN3 epimastigotes Iron superoxide dismutase; format: cell-based
[29] = test system: Trypanosoma cruzi; experiment: Antitrypanosomal activity against Trypanosoma cruzi IRHOD/VO/2008/SN3 […] amastigotes infected in african green monkey Vero cells incubated for 72 hrs; format: functional, organism-based; conditions: IRHOD/VO/2008/SN3, Vero
[30] = test system: Trypanosoma cruzi; experiment: as §9, with “reduction” for “reduction in”, “parasitemia” for “parasitemia level”, “day 40” for “day 15”, “infection” for “infection relative to untreated control”; format: functional; design: scale not given: the % may be the effect or the level left; conditions: route intraperitoneal; outline: as §6
[31] = Toxicity against african green monkey Vero cells; format: cell-based, Chlorocebus sabaeus
[32] = as §2; format: organism-based; design: route intraperitoneal; conditions: BALB/c, in vivo, read-out: Activity; outline: as §3
[33] = test system: Trypanosoma cruzi; experiment: as §9, with “reduction” for “reduction in”, “parasitemia” for “parasitemia level”, “at 5” for “at 15”, “day 40” for “day 15”, “infection” for “infection relative to untreated control”; format: functional; design: scale not given: the % may be the effect or the level left; conditions: route intraperitoneal; outline: as §6

Chain of Superoxide dismutase [Cu-Zn] (P00441 whole entry): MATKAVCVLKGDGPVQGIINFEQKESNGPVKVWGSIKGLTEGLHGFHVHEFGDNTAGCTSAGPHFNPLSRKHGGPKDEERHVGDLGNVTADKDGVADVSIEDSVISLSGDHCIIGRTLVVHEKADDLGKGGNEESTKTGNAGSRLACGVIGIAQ

SMILES | IC50 [1] [µM] | selectivity ratio [4] | selectivity ratio [5] | selectivity ratio [7] | inhibition (INH) [9] [%] | selectivity ratio [11] | IC50 [12] [µM] | Activity [13] | inhibition (INH) [15] [%] | IC50 [16] [µM] | inhibition (INH) [17] [%] | Activity [18] | IC50 [19] [µM] | Activity [21] [%] | Activity [22] | Activity [23] [%] | IC50 [24] [µM] | Activity [27] | Ratio IC50 [28] | IC50 [29] [µM] | further results
Clc1nnc(NCCCn2ccnc2)c2ccccc12 | 14.4 | 49.6 | 41.2 | 49.1 | 80.3 | 42.8 | 8.8 | Active | 55.8 | 83.1 | 73.9 | inactive | 10.2 | -38 | -27% | -54 | 8.9 | -16% | 5.8 | 10.6 | Activity [2]: Non-toxic; deltaA [3]: 0.0143; Activity [6]: Active; inhibition [8]: 100%; Activity [10]: 8%; Activity [14]: 64%; deltaA [20]: 0.0096; Activity [25]: Active; Activity [26]: 21%; Activity [30]: 61%; IC50 [31]: 437 µM
c1ccc2c(NCCc3cnc[nH]3)nnc(NCCc3cnc[nH]3)c2c1 |  | 24.9 | 21.3 | 17.9 |  | 14.4 |  |  |  | 125 |  |  |  |  |  |  |  |  |  |  | IC50 [31]: 324 µM
c1ccc2c(NCCc3c[nH]cn3)nnc(NCCc3c[nH]cn3)c2c1 | 48 |  |  |  | 65.1 |  | 13 | Active | 48.7 |  | 63.8 | inactive | 22.5 | -15 | inactive | -10 | 18.1 | inactive | 2.6 | 15.2 | 
Clc1nnc(NCCc2c[nH]cn2)c2ccccc12 | 12.9 | 49.1 | 42.3 | 45.5 | 83.9 | 46.5 | 8.7 | Active | 62.9 | 71.5 | 85.1 | inactive | 9.2 | -33 | -13% | -21 | 9.4 | -12% | 5.5 | 10.1 | Activity [2]: Non-toxic; deltaA [3]: 0.0103; Activity [6]: Active; inhibition [8]: 100%; Activity [10]: 4%; Activity [14]: 59%; deltaA [20]: 0.0067; Activity [25]: Active; Activity [26]: 9%; Activity [30]: 74%; IC50 [31]: 427 µM
O=C(Cn1ccnc1[N+](=O)[O-])NCc1ccccc1 [BENZNIDAZOLE] |  |  |  |  | 39.4 |  | 15.9 |  | 12.5 |  | 41.6 |  | 16.4 |  |  |  |  |  |  | 18.9 | mortality at 960 h [32]: 20%; Activity ([6]; route intraperitoneal): 15.3%; Activity [33]: 16.7%; Activity [25]: Active; Activity [26]: 36%
c1ccc2c(NCCCn3ccnc3)nnc(NCCCn3ccnc3)c2c1 | 41.7 | 17.3 | 24.2 | 18.2 | 51.5 | 17.8 | 17.4 | Active | 41.1 | 66 | 57.8 | inactive | 16.9 | -24 | inactive | -21 | 16.6 | inactive | 1.6 | 12.4 | IC50 [31]: 302 µM
